According to ChEMBL document CHEMBL3232881, “New orally active amino- and hydroxy-functionalized 11-azaartemisinins and their derivatives with high order of antimalarial activity against multidrug-resistant Plasmodium yoelii in Swiss mice” (2014):

Tests used:
Assay type in all cases: functional
Plasmodium yoelii [1] = test: Antimalarial activity against chloroquine, mefloquine and halofantrine-resistant Plasmodium yoelii infected in Swiss mouse assessed as suppression of parasitemia at 24 mg/kg, po for 4 days by microscopic analysis relative to control
Outline: (§1)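 Swiss mice of either sex infected ip on day 0 with 1 × 10⁶ parasitized RBCs of multidrug-resistant P. yoelii nigeriensis, five per dose. Oral dosing in groundnut oil (0.1 mL) once daily days 0–3. Parasitemia read by microscopy on day 4. % suppression = [(C − T)/C] × 100 against untreated controls; 100% means no parasites in 50 oil-immersion fields.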

Plasmodium yoelii [2] = test: Antimalarial activity against chloroquine, mefloquine and halofantrine-resistant Plasmodium yoelii infected in Swiss mouse assessed as mouse survival at 24 mg/kg, po for 4 days measured on day 28 relative to control
Outline: (§2)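 P. yoelii nigeriensis (chloroquine-, mefloquine-, halofantrine-resistant) given ip as 1 × 10⁶ parasitized RBCs on day 0 to Swiss mice of either sex, five per dose. Compound in groundnut oil, 0.1 mL, given orally once daily days 0–3. Blood smears checked through day 28. Mice surviving beyond day 28 counted as protected, reported as % of five. β-Arteether as positive control.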

Plasmodium yoelii [3] = test: Antimalarial activity against chloroquine, mefloquine and halofantrine-resistant Plasmodium yoelii infected in Swiss mouse assessed as mouse survival at 12 mg/kg, po for 4 days measured on day 28 relative to control; outline: as §2
Plasmodium yoelii [4] = test: Antimalarial activity against chloroquine, mefloquine and halofantrine-resistant Plasmodium yoelii infected in Swiss mouse assessed as suppression of parasitemia at 12 mg/kg, po for 4 days by microscopic analysis relative to control; outline: as §1
Plasmodium yoelii [5] = test: Ratio of compound to beta-arteether for antimalarial activity against chloroquine, mefloquine and halofantrine-resistant Plasmodium yoelii infected in Swiss mouse assessed as mouse survival
Plasmodium yoelii [6] = test: Antimalarial activity against chloroquine, mefloquine and halofantrine-resistant Plasmodium yoelii infected in Swiss mouse assessed as suppression of parasitemia at 6 mg/kg, po for 4 days by microscopic analysis relative to control; outline: as §1
Plasmodium yoelii [7] = test: Antimalarial activity against chloroquine, mefloquine and halofantrine-resistant Plasmodium yoelii infected in Swiss mouse assessed as mouse survival at 6 mg/kg, po for 4 days measured on day 28 relative to control; outline: as §2
Plasmodium yoelii [8] = test: Antimalarial activity against chloroquine, mefloquine and halofantrine-resistant Plasmodium yoelii infected in Swiss mouse assessed as mouse survival at 48 mg/kg, po for 4 days measured on day 28 relative to control; outline: as §2
Plasmodium yoelii [9] = test: Antimalarial activity against chloroquine, mefloquine and halofantrine-resistant Plasmodium yoelii infected in Swiss mouse assessed as suppression of parasitemia at 48 mg/kg, po for 4 days by microscopic analysis relative to control; outline: as §1

SMILES	Activity (Plasmodium yoelii [1])	Activity (Plasmodium yoelii [2])	Activity (Plasmodium yoelii [3])	Activity (Plasmodium yoelii [4])	Ratio (Plasmodium yoelii [5])	Activity (Plasmodium yoelii [6])	Activity (Plasmodium yoelii [7])	Activity (Plasmodium yoelii [8])	Activity (Plasmodium yoelii [9])
C[C@@H]1CC[C@H]2[C@@H](C)C(=O)N(N)[C@@H]3O[C@@]4(C)CC[C@@H]1[C@@]23OO4	100%	40%							
C[C@@H]1CC[C@H]2[C@@H](C)C(=O)N(O)[C@@H]3O[C@@]4(C)CC[C@@H]1[C@@]23OO4	54%	0%							
C[C@@H]1CC[C@H]2[C@@H](C)C(=O)N(NC(=O)c3ccccc3)[C@@H]3O[C@@]4(C)CC[C@@H]1[C@@]23OO4	100%	100%	0%	62%					
C[C@@H]1CC[C@H]2[C@@H](C)C(=O)N(NC(=O)c3ccc(Br)cc3)[C@@H]3O[C@@]4(C)CC[C@@H]1[C@@]23OO4	100%	100%	0%	100%					
C[C@@H]1CC[C@H]2[C@@H](C)C(=O)N(NC(=O)c3ccc(C(F)(F)F)cc3)[C@@H]3O[C@@]4(C)CC[C@@H]1[C@@]23OO4	100%	100%	20%	100%					
C[C@@H]1CC[C@H]2[C@@H](C)C(=O)N(NC(=O)C34CC5CC(CC(C5)C3)C4)[C@@H]3O[C@@]4(C)CC[C@@H]1[C@@]23OO4	100%	60%							
C[C@@H]1CC[C@H]2[C@@H](C)C(=O)N(NC(=O)C3c4ccccc4-c4ccccc43)[C@@H]3O[C@@]4(C)CC[C@@H]1[C@@]23OO4	100%	60%							
C[C@@H]1CC[C@H]2[C@@H](C)C(=O)N(NC(=O)c3ccc(-c4ccccc4)cc3)[C@@H]3O[C@@]4(C)CC[C@@H]1[C@@]23OO4	100%	100%	100%	100%	4	94%	0%		
C[C@@H]1CC[C@H]2[C@@H](C)C(=O)N(NC(=O)CC34CC5CC(CC(C5)C3)C4)[C@@H]3O[C@@]4(C)CC[C@@H]1[C@@]23OO4	100%	60%							
C[C@@H]1CC[C@H]2[C@@H](C)C(=O)N(/N=C/c3ccccc3)[C@@H]3O[C@@]4(C)CC[C@@H]1[C@@]23OO4	100%	40%							
Cc1ccc(/C=N/N2C(=O)[C@H](C)[C@@H]3CC[C@@H](C)[C@@H]4CC[C@@]5(C)OO[C@]43[C@H]2O5)cc1	100%	100%	100%	100%	4	66%	0%		
C[C@@H]1CC[C@H]2[C@@H](C)C(=O)N(/N=C/c3ccc(Cl)cc3)[C@@H]3O[C@@]4(C)CC[C@@H]1[C@@]23OO4	100%	20%							
C[C@@H]1CC[C@H]2[C@@H](C)C(=O)N(/N=C/c3ccc(F)cc3)[C@@H]3O[C@@]4(C)CC[C@@H]1[C@@]23OO4	100%	40%							
C[C@@H]1CC[C@H]2[C@@H](C)C(=O)N(/N=C/c3ccc(C(F)(F)F)cc3)[C@@H]3O[C@@]4(C)CC[C@@H]1[C@@]23OO4	100%	100%	100%	100%	4	99%	0%		
C[C@@H]1CC[C@H]2[C@@H](C)C(=O)N(/N=C/c3ccc(-c4ccccc4)cc3)[C@@H]3O[C@@]4(C)CC[C@@H]1[C@@]23OO4	100%	100%	100%	100%	4	100%	80%		
C[C@@H]1CC[C@H]2[C@@H](C)C(=O)N(/N=C/c3ccc4c(c3)Cc3ccccc3-4)[C@@H]3O[C@@]4(C)CC[C@@H]1[C@@]23OO4	100%	100%	100%	100%	4	66%	0%		
C[C@@H]1CC[C@H]2[C@@H](C)C(=O)N(NCc3ccccc3)[C@@H]3O[C@@]4(C)CC[C@@H]1[C@@]23OO4	100%	100%	0%	100%					
Cc1ccc(CNN2C(=O)[C@H](C)[C@@H]3CC[C@@H](C)[C@@H]4CC[C@@]5(C)OO[C@]43[C@H]2O5)cc1	100%	60%	0%	74%					
C[C@@H]1CC[C@H]2[C@@H](C)C(=O)N(NCc3ccc(Cl)cc3)[C@@H]3O[C@@]4(C)CC[C@@H]1[C@@]23OO4	100%	100%	80%	100%					
C[C@@H]1CC[C@H]2[C@@H](C)C(=O)N(NCc3ccc(F)cc3)[C@@H]3O[C@@]4(C)CC[C@@H]1[C@@]23OO4	100%	100%	20%	100%					
C[C@@H]1CC[C@H]2[C@@H](C)C(=O)N(NCc3ccc(C(F)(F)F)cc3)[C@@H]3O[C@@]4(C)CC[C@@H]1[C@@]23OO4	100%	100%	20%	100%					
C[C@@H]1CC[C@H]2[C@@H](C)C(=O)N(NCc3ccc(-c4ccccc4)cc3)[C@@H]3O[C@@]4(C)CC[C@@H]1[C@@]23OO4	100%	100%	100%	100%	4	100%	20%		
C[C@@H]1CC[C@H]2[C@@H](C)C(=O)N(NCc3ccc4c(c3)Cc3ccccc3-4)[C@@H]3O[C@@]4(C)CC[C@@H]1[C@@]23OO4	100%	100%	40%	100%					
C[C@@H]1CC[C@H]2[C@@H](C)C(=O)N(OCc3ccccc3)[C@@H]3O[C@@]4(C)CC[C@@H]1[C@@]23OO4	100%	100%	80%	100%					
C[C@@H]1CC[C@H]2[C@@H](C)C(=O)N(OCc3ccccc3F)[C@@H]3O[C@@]4(C)CC[C@@H]1[C@@]23OO4	100%	100%	0%	89%					
C[C@@H]1CC[C@H]2[C@@H](C)C(=O)N(OCc3ccc(-c4ccccc4)cc3)[C@@H]3O[C@@]4(C)CC[C@@H]1[C@@]23OO4	100%	100%	60%	100%					
CCO[C@H]1O[C@@H]2O[C@@]3(C)CC[C@H]4[C@H](C)CC[C@@H]([C@H]1C)[C@@]24OO3 [ARTEMOTIL]	100%	20%						100%	100%
